High-throughput results as filed in PubChem.
Mdm2-MdmX inh – inhibitors of human Mdm2-MdmX association, primary screen, cell-based, luminescence, split luciferase, SaOS-2, uHTS | AID 485346, 2010 | SaOS-2 split-luciferase Mdm2/MdmX complementation | 3% of 330,000 active | inhibition, % at 8 µM | Protein Mdm4 (Homo sapiens) + E3 ubiquitin-protein ligase Mdm2 (Homo sapiens), …;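 active = inhibition of at least 50% at 8 µM in the primary screen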
MDM2 E3 inh – MDM2-luciferase reporter signal enhancers, primary screen, MDM2 E3 ligase inhibitor project, cell-based, luminescence, 1536-well | E3 ubiquitin-protein ligase Mdm2 (Homo sapiens), Q00987 | cell-based MDM2 ubiquitination luciferase reporter, 2 h; 0 = plate control, 100 = twice control, blank-subtracted | signal enhancement, % at 5 µM | 0.11% of 210,000 active | AID 1230, 2008;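 active = signal enhancement of 30% or more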;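 note: luminescence tracks abundance of the self-degrading MDM2-luciferase fusion protein; higher signal means inhibition of MDM2 E3 ligase activity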
Target sequence (Q00987 whole entry, looked up, the tested form may be a part): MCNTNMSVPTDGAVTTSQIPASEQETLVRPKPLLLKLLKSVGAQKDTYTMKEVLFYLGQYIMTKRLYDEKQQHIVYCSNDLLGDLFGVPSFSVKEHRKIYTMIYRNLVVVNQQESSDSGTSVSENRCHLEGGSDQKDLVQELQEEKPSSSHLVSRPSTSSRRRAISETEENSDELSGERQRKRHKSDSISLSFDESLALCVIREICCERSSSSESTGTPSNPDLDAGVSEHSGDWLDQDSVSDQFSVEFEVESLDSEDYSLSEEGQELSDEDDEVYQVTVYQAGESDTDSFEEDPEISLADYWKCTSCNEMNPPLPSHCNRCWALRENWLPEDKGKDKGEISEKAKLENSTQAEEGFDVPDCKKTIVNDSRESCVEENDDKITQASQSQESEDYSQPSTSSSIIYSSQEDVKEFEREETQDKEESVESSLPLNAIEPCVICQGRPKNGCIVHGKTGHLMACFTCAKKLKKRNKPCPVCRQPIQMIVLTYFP
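Material: stable MDM2–luciferase fusion reporter cells / Quantity: 2000 cells/well / Dosing: single 5 µM compound dose, 0.2% final DMSO / Buffer or medium: DMEM / Schedule: 4 h cell settling then 2 h compound exposure, 37 °C / Detection: luminescence with SteadyLite reagent, 15 min at room temperature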
UPR CHOP act – activators of apoptotic CHOP UPR arm, primary screen, cell-based, CHO-CHOP luciferase reporter, luminescence, uHTS; activation, % at 10 µM; 0.34% of 330,000 active; UPR activation; percent of tunicamycin response over DMSO baseline;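 active = at 10 µM dose, activation of 40% or more, normalized to positive control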;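 note: 100% = tunicamycin at 10 µg/mL and 0% = DMSO alone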
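Assay system: CHO cells with stable CHOP pathway luciferase reporter; Buffer or medium: F12 plus 10% serum; Times: 16-18 h cell attachment, then 6 h compound exposure, 37 °C; Signal: luciferase luminescence; Read-out basis: percent activation relative to tunicamycin control; Control set: tunicamycin high control, DMSO low control.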
Dynein transport – inhibitors of GR-EGFP nuclear translocation, primary screen, dynein cargo transport inhibitor project, imaging, high-content, 3617.4 mouse cells; test concentration mostly 20 µM; stimulated with dexamethasone, 1 µM; hits give low values; z-score, hits read low; 0.47% of 220,000 active; AID 1381, 2008;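 active = plate z-score of nuclear minus cytoplasmic receptor signal below a set negative limit, without overly bright fluorescence or cell loss, cut at about -3.5 in these data, passing the limit was not always enough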;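 note: z-score of nuclear minus cytoplasmic ring GR-EGFP intensity difference per well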
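Buffer or medium: tet-free, stripped-serum medium; Also added: dexamethasone, 1.0 µM final; Technique: high-content fluorescence imaging after fixation; Times: 48 h induction, 1 h compound, 30 min dex at 37 °C; Read-out: per-cell GR-EGFP intensity, nucleus versus surrounding cytoplasmic ring, well-averaged.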
XBP1 UPR activ – activators of adaptive XBP1 UPR arm, primary screen, cell-based, CHO-XBP1 luciferase reporter, luminescence, uHTS. AID 463104, 2010. 0.33% of 330,000 active. activation, % at 20 µM. IRE1-XBP1 UPR activation; percent of tunicamycin response, DMSO as zero;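 active = versus positive control, 20 µM dose yields 30% or more activation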;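 note: 100% = tunicamycin at 10 µg/mL and 0% = DMSO only wells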
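assay system = CHO-XBP1 luciferase reporter cells | amount = 1000 cells/well | buffer or medium = F12 plus 10% FBS | compound dosing = single point, 20 µM final compound, 1% DMSO | incubation = 16-18 h cell attachment at 37 °C, then 6 h compound exposure | detection = Steady-Glo luminescence read | controls = tunicamycin 10 µg/mL and vehicle-only wells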
B2AR ag – beta2AR agonists driving receptor internalization, primary screen, cell-based, FAP fluorogen, flow cytometry; response, % (test concentration not listed); Am2.2-beta2AR cells; AID 504454, 2011; 0.43% of 340,000 active; Beta-2 adrenergic receptor (Homo sapiens), P07550;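 active = response above a set limit, near 3 SD of response in nonfluorescent compounds, cut at about 42% in these data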
Mdm2 MdmX conf – Mdm2-MdmX complex disruptors, retested hits, confirmation, luminescence, single concentration; Mdm2-MdmX binding, luminescent assay; shares compounds with Mdm2-MdmX inh; inhibition, % at 8 µM; 55% of 10,000 active; AID 489028, 2010; in the data active = inhibition above about 40%
FLuc counter – full-length luciferase signal inhibition, confirmation, counter-screen for Mdm2/MdmX interaction inhibitor project, cell-based, single concentration, SaOS-2; shares compounds with Mdm2-MdmX inh; SaOS-2 full-length luciferase counterscreen, luminescence; inhibition, % at 8 µM; 77% of 6,200 active; AID 504607, 2011;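 active = mean inhibition at 8 µM reaching about 37%, which flags the compound as non-specific, limit read from the data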;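 note: p53-null SaOS-2 cells with luciferase driven by a doxycycline-inducible promoter; compound on cells about two nights before reading with doxycycline added after day one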
Active calls of the source: *; / = no result shown. Sampled rows, rich in hits. Any-hit rate of the full collection: about 3.7%.

SMILES | Mdm2-MdmX inh | MDM2 E3 inh | UPR CHOP act | Dynein transport | XBP1 UPR activ | B2AR ag | Mdm2 MdmX conf | FLuc counter
COc1ccc(-c2ccc3c(c2)S(=O)(=O)c2cccc(C(=O)NC[C@@H]4CCCO4)c2C3=O)cc1OC | 35 | / | 1 | / | 0 | -2 | / | /
O=c1oc(C2(O)CCCCC2)cc2ccc(-c3ccc4[nH]ccc4c3)cc12 | 81* | / | 7 | / | 4 | 10 | 61* | 41*
COc1ccccc1CC(Cc1nc2ccccc2[nH]1)c1nc2ccccc2[nH]1 (stereo unspecified) | 13 | -14 | 2 | 1.7 | -2 | 3 | / | /
O=C(c1cc(-c2cccnc2)nc2ccc(Br)cc12)N1CCN(c2ncccn2)CC1 | 52* | -29 | 3 | -0.99 | -4 | 13 | 51* | 101*
Cc1cnc(NC(=O)c2ccc3c(c2)OCCO3)s1 | 74* | / | -9 | / | -9 | -13 | 80* | 29
CC(C)c1ccc(NC(=O)C2CCC(CNC(=O)[C@@H]3Cc4ccccc4CN3)CC2)cc1 (stereo partly specified) | 48 | / | 3 | / | 3 | -4 | / | /
CCc1c(-c2ccccc2)nc2sc3c(c2c1N)CCCC3 | 72* | -13 | 4 | 0.18 | 1 | 12 | -19 | /
CNC(=O)[C@H]1O[C@@H](n2cnc3c(NCc4cccc(I)c4)ncnc32)[C@H](O)[C@@H]1O | -18 | / | 1 | / | -4 | -12 | / | /
CCn1nc(C)c(C(=O)Nc2cc(Oc3ccc(Cl)cc3)cc([N+](=O)[O-])c2)c1C | 57* | -40 | -3 | -0.057 | 0 | -4 | 45* | 53*
COc1ccc(CNC(=O)C[C@H]2C[C@H](C(=O)N3CCCCC3)[C@@]3(CCc4ccccc4)c4[nH]c5ccc(Cl)cc5c4CCN3C2=O)cc1OC | 55* | / | 9 | / | 7 | 7 | 1 | /
Cc1c(C(=O)Nc2ccc(Cl)cc2)c2ccccn2c1C(=O)c1ccccc1 | 59* | -5 | 1 | 0.73 | -4 | -2 | 0 | /
COc1cc(OC)c2c(-c3ccccc3)cc(=O)oc2c1C(CCN1CCCCC1)c1ccc(N(C)C)cc1 (stereo unspecified) | 79* | 9 | 3 | -0.78 | 16 | 10 | 16 | /
O=C(Nc1nc(-c2ccccn2)cs1)c1cc2ccccc2o1 | 52* | -14 | 3 | 1.4 | -2 | 6 | 55* | 53*
COc1ccc(NC(=O)Cn2nnc(-c3ccccc3NS(=O)(=O)c3ccc(OC)cc3)n2)cc1 | 67* | -13 | -1 | -0.15 | 6 | 2 | 55* | 83*
COc1ccccc1N1CCN(C(=O)C2c3ccccc3Oc3ccccc32)CC1 | 64* | -9 | -2 | 1.4 | 6 | 24 | 56* | 89*
COc1cccc(CNCCc2c[nH]c3ccccc23)c1OCc1ccc(F)cc1 | 68* | -81 | -1 | -0.4 | -4 | 34 | 38 | /
CC(C)Cc1nnc(NC(=O)CCS(=O)(=O)c2ccc(Cl)cc2)s1 | 32 | / | 0 | / | -6 | -7 | / | /
NC(=O)Cn1c(=O)n(CCC(=O)NCCSCc2ccccc2)c(=O)c2ccccc21 | -14 | 11 | 1 | -0.5 | -1 | -9 | / | /
CCn1ccnc1CNC(=O)c1ccc2oc(C(C)C)nc2c1 | 3 | / | -3 | / | 4 | -2 | / | /
Cc1ccc(C(=O)c2cc(C)sc2N)cc1 | -6 | -12 | 0 | -0.62 | 6 | -4 | / | /
Cc1cc2oc(=O)c(CC(=O)NCCCN(C)C)c(C)c2c2occ(C(C)(C)C)c12 | 94* | / | 4 | / | 8 | / | 76* | 41*
COc1ccccc1/C=C/C1(C(=O)NC2CCCC2)CC(=O)N1c1ccccc1 (stereo unspecified) | 65* | / | 1 | -0.14 | 12 | 12 | 64* | 79*
COc1ccc(OC2CCN(S(=O)(=O)c3ccccc3)CC2)cc1 | 10 | / | -3 | / | 1 | 7 | / | /
O=C(/C=C/c1ccccc1)Nc1cccc(C(=O)O)c1 | 68* | -86 | -10 | -0.56 | -13 | -2 | 64* | 20
Cc1[nH]n(C2=NCCS2)c(=O)c1N=Nc1cccc(C(F)(F)F)c1 | 56* | -11 | 6 | -0.9 | 7 | 7 | 56* | 36*
SMILES | Mdm2-MdmX inh | MDM2 E3 inh | UPR CHOP act | Dynein transport | XBP1 UPR activ | B2AR ag | Mdm2 MdmX conf | FLuc counter
O=C(CSc1nnnn1-c1ccc(Cl)cc1)NC1CCS(=O)(=O)C1 (stereo unspecified) | -4 | / | 2 | / | 3 | -3 | / | /
C=CCC[C@H](Cc1ccc(F)cc1)C(=O)O[C@H](CNC(=O)[C@@H](CC=C)CC(=O)N(CCO)Cc1ccccc1)c1ccccc1 | 63* | / | 7 | / | -3 | 20 | 32 | /
NS(=O)(=O)c1ccc(NC(=O)CCC(=O)c2ccc(Cl)s2)cc1 | 17 | / | 1 | / | 4 | 2 | / | /
Cc1ccnn1-c1ccc(C(=O)N2CCCN(S(=O)(=O)c3ccc(F)cc3)CC2)cc1 | 2 | / | 0 | / | -4 | 0 | / | /
CCOc1ccc(S(=O)(=O)c2c(C(=O)c3ccc(C)cc3)cnc3cc4c(cc23)OCCO4)cc1 | 30 | 2 | 0 | -0.16 | -7 | -3 | / | /
Cc1ccc(NC(=O)CN(C)C(=O)Cc2c[nH]c3ccccc23)cc1 | 7 | / | 0 | / | -3 | -5 | / | /
C=CCNc1nc(-c2c(C)nc3ncccn23)cs1 | 9 | / | 4 | / | -6 | 1 | / | /
